Reference: ChEMBL document CHEMBL1144893, “Discovery of a potent and selective protein kinase CK2 inhibitor by high-throughput docking” (J Med Chem, 2003)
One block for each compound: values may come before it.

Experiments:
[1] = molecular target: T1, Casein kinase II (Homo sapiens) (UniProt P67870+P68400+P19784); test: Inhibition of Casein kinase 2 at 10 uM; format: protein-complex assay
[2] = molecular target: Platelet-derived growth factor receptor beta (Homo sapiens) (UniProt P09619); test: Inhibition of Platelet derived growth factor receptor beta at 10 uM
Procedure, shortened: (§1)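 Filter-binding assay with recombinant GST-fused kinase domains expressed in baculovirus and purified over glutathione sepharose. [33P]-ATP was the phosphate donor and polyGluTyr (4:1) the acceptor. ATP was near Km: KDR, Flt-1, FGFR-1, Tek 8.0 μM; PDGFR-β, c-Kit, c-Met 1.0 μM; c-abl 5 μM; Her-1, Her-2 2.0 μM; c-Src 20 μM; IGF-1R 30 μM.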

[3] = molecular target: Hepatocyte growth factor receptor (Homo sapiens) (UniProt P08581); test: Inhibition of Protein kinase Met at 10 uM; procedure, shortened: as §1
[4] = molecular target: Fibroblast growth factor receptor 1 (Homo sapiens) (UniProt P11362); test: Inhibition of Protein kinase fibroblast growth factor receptor 1 at 10 uM; procedure, shortened: as §1
[5] = molecular target: Vascular endothelial growth factor receptor 2 (Homo sapiens) (UniProt P35968); test: Inhibition of Kinase insert domain receptor (VEGFR2) at 10 uM; procedure, shortened: as §1
[6] = molecular target: Angiopoietin-1 receptor (Homo sapiens) (UniProt Q02763); test: Inhibition of Protein kinase TEK at 10 uM; procedure, shortened: as §1
[7] = molecular target: Mast/stem cell growth factor receptor Kit (Homo sapiens) (UniProt P10721); test: Inhibition of Protein kinase Kit at 10 uM; procedure, shortened: as §1
[8] = molecular target: T1, Casein kinase II (Homo sapiens)
[9] = molecular target: Receptor tyrosine-protein kinase erbB-2 (Homo sapiens) (UniProt P04626); test: Inhibition of protein kinase HER-2 at 10 uM; procedure, shortened: as §1
[10] = molecular target: Serine/threonine-protein kinase AKT (Homo sapiens) (UniProt P31751+Q9Y243+P31749); test: Inhibition of Protein kinase B at 10 uM; format: protein assay
[11] = molecular target: RAF proto-oncogene serine/threonine-protein kinase (Homo sapiens) (UniProt P04049); settings: 10 uM
[12] = molecular target: Proto-oncogene tyrosine-protein kinase Src (Homo sapiens) (UniProt P12931); test: Inhibition of Protein kinase Src at 10 uM; procedure, shortened: as §1
[13] = molecular target: Epidermal growth factor receptor (Homo sapiens) (UniProt P00533); test: Inhibition of protein kinase HER-1 at 10 uM; procedure, shortened: as §1
[14] = molecular target: cAMP-dependent protein kinase (PKA) (Homo sapiens) (UniProt P22694+P17612+P22612); test: Inhibition of Protein kinase A at 10 uM; format: protein assay
Procedure, shortened: (§2)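 Run under conditions optimized for each kinase, with ATP near the enzyme's Km: CDK1 7.5 μM, PKA 50 μM.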

[15] = molecular target: Tyrosine-protein kinase ABL1 (Homo sapiens) (UniProt P00519); test: Inhibition of c-Abl tyrosine kinase at 10 uM; procedure, shortened: as §1
[16] = molecular target: Cyclin-dependent kinase 1 (Homo sapiens) (UniProt P06493); test: Inhibition of Cyclin dependent kinase 1 at 10 uM; procedure, shortened: as §2
[17] = molecular target: Insulin-like growth factor 1 receptor (Homo sapiens) (UniProt P08069); test: Inhibition of Type 1 insulin like growth factor receptor at 10 uM; procedure, shortened: as §1
[18] = molecular target: Vascular endothelial growth factor receptor 3 (Homo sapiens) (UniProt P35916); settings: 10 uM
[19] = molecular target: Insulin receptor (Homo sapiens) (UniProt P06213); test: Inhibition of Insulin receptor at 10 uM
[20] = molecular target: Vascular endothelial growth factor receptor 1 (Homo sapiens) (UniProt P17948); test: Inhibition of Protein kinase Flt-1 at 10 uM; procedure, shortened: as §1
[21] = molecular target: Receptor-type tyrosine-protein kinase FLT3 (Homo sapiens) (UniProt P36888); test: Inhibition of Protein kinase Flt-3 at 10 uM
[22] = molecular target: 3-phosphoinositide-dependent protein kinase 1 (Homo sapiens) (UniProt O15530); test: Inhibition of Phosphatidylinositol-trisphosphate-dependent kinase 1 at 10 uM
Chain of 3-phosphoinositide-dependent protein kinase 1 (Homo sapiens) (O15530 whole entry): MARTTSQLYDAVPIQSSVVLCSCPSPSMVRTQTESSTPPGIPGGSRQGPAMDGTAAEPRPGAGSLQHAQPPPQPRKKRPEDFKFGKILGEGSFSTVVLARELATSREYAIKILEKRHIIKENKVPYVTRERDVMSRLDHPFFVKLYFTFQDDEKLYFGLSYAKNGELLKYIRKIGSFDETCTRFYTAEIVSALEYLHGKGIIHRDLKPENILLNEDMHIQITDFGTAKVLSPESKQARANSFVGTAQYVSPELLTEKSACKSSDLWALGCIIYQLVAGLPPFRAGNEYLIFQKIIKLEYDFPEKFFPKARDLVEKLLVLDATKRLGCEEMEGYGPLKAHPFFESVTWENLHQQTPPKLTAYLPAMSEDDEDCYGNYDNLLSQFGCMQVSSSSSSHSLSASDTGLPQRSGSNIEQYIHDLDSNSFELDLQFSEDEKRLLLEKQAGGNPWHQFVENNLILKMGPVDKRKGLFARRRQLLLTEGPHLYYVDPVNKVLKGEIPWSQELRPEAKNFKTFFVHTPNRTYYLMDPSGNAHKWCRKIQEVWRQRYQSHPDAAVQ

Chain of Cyclin-dependent kinase 1 (Homo sapiens) (P06493 whole entry, looked up): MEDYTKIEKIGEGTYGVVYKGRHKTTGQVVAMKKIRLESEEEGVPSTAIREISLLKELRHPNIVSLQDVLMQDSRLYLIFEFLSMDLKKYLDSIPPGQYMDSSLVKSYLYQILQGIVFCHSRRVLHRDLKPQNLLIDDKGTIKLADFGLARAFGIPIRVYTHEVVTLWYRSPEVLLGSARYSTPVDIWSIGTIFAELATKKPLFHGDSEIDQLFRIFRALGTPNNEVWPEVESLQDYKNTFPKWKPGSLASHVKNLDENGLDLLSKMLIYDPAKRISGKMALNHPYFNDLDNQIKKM
Chain of Vascular endothelial growth factor receptor 1 (Homo sapiens) (P17948 whole entry): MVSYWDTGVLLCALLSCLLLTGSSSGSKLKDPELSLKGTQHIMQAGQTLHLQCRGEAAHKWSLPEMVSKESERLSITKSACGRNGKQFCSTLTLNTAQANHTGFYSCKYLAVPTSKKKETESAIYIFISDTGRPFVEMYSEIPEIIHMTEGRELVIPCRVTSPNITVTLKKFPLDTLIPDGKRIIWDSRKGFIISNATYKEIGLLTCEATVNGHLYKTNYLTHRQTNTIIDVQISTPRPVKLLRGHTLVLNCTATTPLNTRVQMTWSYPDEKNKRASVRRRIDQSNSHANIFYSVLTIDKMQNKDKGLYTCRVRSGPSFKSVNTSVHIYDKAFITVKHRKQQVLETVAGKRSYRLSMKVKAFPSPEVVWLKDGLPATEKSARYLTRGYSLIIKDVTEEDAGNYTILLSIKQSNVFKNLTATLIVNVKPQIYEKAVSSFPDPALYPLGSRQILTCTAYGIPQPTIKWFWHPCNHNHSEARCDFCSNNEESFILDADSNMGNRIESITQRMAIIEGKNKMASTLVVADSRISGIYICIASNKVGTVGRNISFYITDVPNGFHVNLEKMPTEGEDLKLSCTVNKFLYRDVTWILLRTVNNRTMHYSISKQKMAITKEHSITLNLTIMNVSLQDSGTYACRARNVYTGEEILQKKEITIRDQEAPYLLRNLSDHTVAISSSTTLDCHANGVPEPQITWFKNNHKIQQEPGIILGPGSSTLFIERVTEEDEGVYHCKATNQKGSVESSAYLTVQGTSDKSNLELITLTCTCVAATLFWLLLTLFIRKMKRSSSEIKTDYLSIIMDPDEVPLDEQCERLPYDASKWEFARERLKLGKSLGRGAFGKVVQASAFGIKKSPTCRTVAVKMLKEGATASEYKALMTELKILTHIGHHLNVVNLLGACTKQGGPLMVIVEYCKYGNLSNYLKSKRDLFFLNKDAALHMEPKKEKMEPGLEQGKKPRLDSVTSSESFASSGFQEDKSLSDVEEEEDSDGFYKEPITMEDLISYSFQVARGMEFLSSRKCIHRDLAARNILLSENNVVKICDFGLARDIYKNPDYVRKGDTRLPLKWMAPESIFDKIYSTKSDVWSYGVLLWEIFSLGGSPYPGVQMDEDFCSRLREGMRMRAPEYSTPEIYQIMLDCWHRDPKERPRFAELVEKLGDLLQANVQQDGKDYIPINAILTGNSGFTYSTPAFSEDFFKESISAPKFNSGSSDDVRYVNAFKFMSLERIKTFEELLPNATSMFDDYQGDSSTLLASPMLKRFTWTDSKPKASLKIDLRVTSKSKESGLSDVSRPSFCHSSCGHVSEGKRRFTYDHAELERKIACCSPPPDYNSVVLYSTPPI
Chain of Insulin receptor (Homo sapiens) (P06213 28-758 limits assumed): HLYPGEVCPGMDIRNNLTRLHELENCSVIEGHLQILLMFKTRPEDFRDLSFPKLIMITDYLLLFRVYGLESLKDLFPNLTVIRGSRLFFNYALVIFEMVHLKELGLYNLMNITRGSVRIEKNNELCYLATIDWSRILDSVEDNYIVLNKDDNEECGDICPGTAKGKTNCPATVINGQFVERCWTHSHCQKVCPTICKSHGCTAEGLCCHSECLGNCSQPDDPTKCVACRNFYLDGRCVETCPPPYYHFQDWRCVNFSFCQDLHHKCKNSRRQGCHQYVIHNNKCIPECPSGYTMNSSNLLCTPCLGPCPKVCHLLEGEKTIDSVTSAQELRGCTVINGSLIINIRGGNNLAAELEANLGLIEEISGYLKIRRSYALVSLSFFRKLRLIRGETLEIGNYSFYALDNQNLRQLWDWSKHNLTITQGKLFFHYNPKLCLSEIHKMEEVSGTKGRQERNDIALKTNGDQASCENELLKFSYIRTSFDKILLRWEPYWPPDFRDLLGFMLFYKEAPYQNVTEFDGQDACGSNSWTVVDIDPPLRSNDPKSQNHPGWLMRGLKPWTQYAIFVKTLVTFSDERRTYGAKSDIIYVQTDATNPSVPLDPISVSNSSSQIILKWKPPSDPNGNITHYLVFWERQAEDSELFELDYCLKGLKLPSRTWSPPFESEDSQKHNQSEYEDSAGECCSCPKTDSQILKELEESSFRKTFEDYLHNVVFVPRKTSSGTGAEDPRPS
Chain of Insulin receptor (Homo sapiens) (P06213 763-1382 limits assumed): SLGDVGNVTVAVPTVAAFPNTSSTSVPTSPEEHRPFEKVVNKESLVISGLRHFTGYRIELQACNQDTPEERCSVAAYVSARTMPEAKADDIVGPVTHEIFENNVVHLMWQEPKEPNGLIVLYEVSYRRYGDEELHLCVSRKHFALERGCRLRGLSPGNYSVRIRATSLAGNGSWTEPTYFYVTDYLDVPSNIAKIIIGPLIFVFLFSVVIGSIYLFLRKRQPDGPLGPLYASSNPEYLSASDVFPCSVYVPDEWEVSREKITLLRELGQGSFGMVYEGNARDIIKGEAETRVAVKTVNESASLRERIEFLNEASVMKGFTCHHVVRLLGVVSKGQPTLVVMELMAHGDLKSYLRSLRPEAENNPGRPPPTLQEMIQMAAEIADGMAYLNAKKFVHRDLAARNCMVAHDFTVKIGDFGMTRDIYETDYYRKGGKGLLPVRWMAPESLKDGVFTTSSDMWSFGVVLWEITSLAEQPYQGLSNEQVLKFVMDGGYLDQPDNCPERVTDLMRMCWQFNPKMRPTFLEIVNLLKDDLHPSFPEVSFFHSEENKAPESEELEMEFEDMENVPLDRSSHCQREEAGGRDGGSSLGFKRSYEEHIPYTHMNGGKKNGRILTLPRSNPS
Chain of Proto-oncogene tyrosine-protein kinase Src (Homo sapiens) (P12931 2-536 limits assumed): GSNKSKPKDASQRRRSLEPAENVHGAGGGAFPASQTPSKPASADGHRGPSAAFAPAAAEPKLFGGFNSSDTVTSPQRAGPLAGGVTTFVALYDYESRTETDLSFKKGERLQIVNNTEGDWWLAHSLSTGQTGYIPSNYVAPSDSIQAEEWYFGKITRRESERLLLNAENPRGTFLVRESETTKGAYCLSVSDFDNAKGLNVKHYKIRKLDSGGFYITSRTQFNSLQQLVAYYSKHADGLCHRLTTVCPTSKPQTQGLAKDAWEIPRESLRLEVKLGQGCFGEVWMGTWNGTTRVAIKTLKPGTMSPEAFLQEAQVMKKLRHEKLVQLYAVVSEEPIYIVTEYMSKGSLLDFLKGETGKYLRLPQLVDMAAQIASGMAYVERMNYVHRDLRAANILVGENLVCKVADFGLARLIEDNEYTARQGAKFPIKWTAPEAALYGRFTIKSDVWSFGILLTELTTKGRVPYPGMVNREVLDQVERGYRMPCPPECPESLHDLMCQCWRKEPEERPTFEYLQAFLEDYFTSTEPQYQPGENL
Chain of Mast/stem cell growth factor receptor Kit (Homo sapiens) (P10721 whole entry): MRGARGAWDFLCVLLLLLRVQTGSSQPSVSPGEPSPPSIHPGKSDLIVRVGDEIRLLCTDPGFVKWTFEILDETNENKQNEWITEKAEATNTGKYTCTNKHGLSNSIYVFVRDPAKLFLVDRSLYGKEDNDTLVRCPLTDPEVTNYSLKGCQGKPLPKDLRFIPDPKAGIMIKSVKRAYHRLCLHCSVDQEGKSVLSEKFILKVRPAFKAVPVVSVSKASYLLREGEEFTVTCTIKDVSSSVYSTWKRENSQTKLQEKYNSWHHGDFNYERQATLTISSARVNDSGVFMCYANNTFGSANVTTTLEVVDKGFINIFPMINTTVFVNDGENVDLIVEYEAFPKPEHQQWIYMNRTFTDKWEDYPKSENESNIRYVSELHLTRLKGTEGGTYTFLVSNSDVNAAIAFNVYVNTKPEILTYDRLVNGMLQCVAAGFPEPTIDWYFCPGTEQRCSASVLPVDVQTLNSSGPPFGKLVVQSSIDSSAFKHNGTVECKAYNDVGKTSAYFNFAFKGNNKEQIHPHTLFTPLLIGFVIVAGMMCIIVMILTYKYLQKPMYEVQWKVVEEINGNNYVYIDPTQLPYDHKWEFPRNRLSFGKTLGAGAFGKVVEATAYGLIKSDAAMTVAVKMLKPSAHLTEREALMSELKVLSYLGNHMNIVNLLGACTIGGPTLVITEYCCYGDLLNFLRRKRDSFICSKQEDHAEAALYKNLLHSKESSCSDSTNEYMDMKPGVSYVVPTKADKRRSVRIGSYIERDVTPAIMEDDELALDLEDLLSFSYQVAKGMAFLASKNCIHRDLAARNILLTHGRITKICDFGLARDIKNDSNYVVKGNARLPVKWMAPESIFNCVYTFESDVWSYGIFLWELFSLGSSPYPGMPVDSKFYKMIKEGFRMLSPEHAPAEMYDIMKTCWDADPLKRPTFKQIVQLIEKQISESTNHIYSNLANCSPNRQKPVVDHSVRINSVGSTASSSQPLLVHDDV

inhibition [1]: 48%
SMILES: OCCc1c2ccccc2n2c1nc(O)c1ccccc12

inhibition [2]: 11%
inhibition [3]: 40%
inhibition [4]: 32%
inhibition [5]: 54%
inhibition [6]: 36%
inhibition [1]: 97%
inhibition [7]: 31%
IC50 [8]: 80 nM
inhibition [9]: 29%
inhibition [10]: 30%
inhibition [11]: 30%
inhibition [12]: 0%
inhibition [13]: 12%
inhibition [14]: 51%
inhibition [15]: 25%
inhibition [16]: 51%
inhibition [17]: 44%
inhibition [18]: 30%
inhibition [19]: 23%
inhibition [20]: 21%
inhibition [21]: 41%
inhibition [22]: 9%
SMILES: O=C(O)Cc1c2ccccc2n2c1[nH]c(=O)c1ccccc12

inhibition [1]: 12%
SMILES: Cc1c2ccccc2n2c1nc(O)c1ccccc12
